Experimental data: PMC9798253 (Protein Science : A Publication of the Protein Society, 2023)

Key:
[1] = tested on: GST-TRD (TRD domain of MECP2); test: GST-pulldown of MBP-ADD; assay type: binding; settings: 1 μg each protein; 25 mM Tris/HCl pH 8, 200 mM KCl; 1 h, 6°C; SDS-PAGE
[2] = tested on: GST-tagged TRD domain of MECP2 (170–325 of NP_004983); test: Peptide SPOT array binding of ADD peptides to GST-TRD; settings: 25 nM GST-TRD; 1 h; ECL detection (anti-GST)
Summary of the method: (§1)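 The cellulose-bound peptide arrays included alanine-substituted variants. Purified protein was applied for 1 h. Detection used anti-GST (1:12,000) or anti-MBP (1:10,000) for 1 h, then HRP secondary for 1 h.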

[3] = tested on: ADD D529A/D530A/D531A triple mutant; test: Peptide SPOT array binding of TRD peptides to ADD triple mutant; design: species or system human; settings: 25 nM ADD mutant; 1 h; ECL detection
Summary of the method: as §1

Substance | TRD binding of ADD peptides on SPOT array [2] | also measured
MBP-ADD: ADD domain of DNMT3A (476–614 of Q9Y6K1) as maltose‐binding protein (MBP) fusion | – | pulldown of MBP-ADD by GST-TRD [1]: strong and specific pulldown
TRD residues 214–228: 15mer SPOT peptide, TRD residues E214‐T228, WT peptide (EKSPGKLLVKMPFQT) | – | binding of ADD D529A/D530A/D531A triple mutant to TRD peptide on SPOT array [3]: Binding was lost
ADD 522–536: ADD surface peptide on SPOT array, WT sequence | showed TRD binding with the WT sequence | –

Now from value to substance, other results behind:

TRD binding of ADD peptides on SPOT array [2] | Substance | also measured
showed TRD binding with the WT sequence | ADD 592–606: ADD surface peptide on SPOT array, WT sequence | –
showed TRD binding with the WT sequence | ADD 496–510: ADD surface peptide on SPOT array, WT sequence | –
